Experimental data pooled from the literature.
Protocols differ between the studies behind these lines.
TLR8: Toll-like receptor 8 (TLR8, Homo sapiens, UniProt Q9NR97)

Structure (SMILES)	target	test	conditions	measurement	value
CC[C@@H](Oc1cccc(CN(CCCOc2ccc(OC)cc2)c2nc3ccccc3o2)c1)C(=O)O	Peroxisome proliferator-activated receptor gamma (PPARG, Homo sapiens, UniProt P37231)	binding, ITC	–	Kd	9.03 µM
CCCCc1nc2c(o1)c(N)nc1ccccc12	TLR8	reporter gene, agonist	–	EC50	12.5 µM
c1ccc2c(Oc3nc(Nc4ccc(N5CCOCC5)cc4)c4ncn(C5CCCCC5)c4n3)cccc2c1	Protein smoothened (SMO, Homo sapiens, UniProt Q99835)	GTPγS binding, agonist, radiometric	cell membranes	EC50	0.229 µM
CCOC(=O)CCCCCOc1ccc(Cl)cc1NC(=O)Nc1cnc(C#N)cn1	Serine/threonine-protein kinase Chk1 (CHEK1, Homo sapiens, UniProt O14757)	enzyme activity, inhibitor	–	IC50	0.38 µM
Cc1noc(C)c1-c1ccc(-c2nc3cnccn3c2NC(C)(C)C)cc1	Bromodomain and PHD finger-containing protein 3 (BRPF3, Homo sapiens, UniProt Q9ULD4)	cell-free assay, competition with immobilised ligand	–	Kd	40 µM
CCCCOc1nc(N)c2[nH]c(=O)n(CCN)c2n1	TLR8	reporter gene, agonist	–	EC50	209 µM
CCN(CC)Cc1ccc2cc(COC(=O)Nc3ccc(C(=O)NO)cc3)ccc2c1	Histone deacetylase 5 (HDAC5, Homo sapiens, UniProt Q9UQL6)	cell-free assay	–	Kd	> 30.2 µM
CCCCCCCCCCCCCCCCC#CC(=O)O	DNA topoisomerase 1 (TOP1, Homo sapiens, UniProt P11387)	enzyme activity, inhibitor	–	EC50	20.5 µM
